Source: PubChem
The list is not random: actives were taken first. Their share in the collection is about 1.8%.
AI-2 QS modul = modulates the Vibrio harveyi AI-2 quorum sensing system; Vibrio harveyi JMH597 AI-2 luminescence/OD600 ratio, 9 h; hits give low values; strain lacks LuxN and CqsS sensors; 0 = neutral-control median; activity change, % at 7.5 µM; 300,000 tested, 0.4% active; AID 2094; in the data active = activity change below about -75%, passing the limit was not always enough;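 also: luminescence divided by OD600 gain over 9 h not by final OD600 alone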
MC4R antag cAMP = human MC4R antagonism in cAMP assay; 360,000 tested, 0.48% active; AID 540295; inhibition, % at 6.5 µM; MC4R-expressing cells, MTII-stimulated cAMP, LANCE TR-FRET; P32245;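 active = inhibition above its plate's cutoff, the mean of tested wells on that plate plus 3 SD, cut at about 29% in these data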
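Assay system: U2OS cells stably expressing human melanocortin 4 receptor (MC4R) / Dosing: 6.5 µM / Timing: compound 30 min, challenge 1 h, detection 1 h / Measured by: Eu-cAMP/anti-cAMP TR-FRET, emission 671 nm / Replicates: singlicate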
MC4R barr agon = agonists of human melanocortin 4 receptor (MC4R) beta-arrestin; U2OS MC4R beta-arrestin complementation, luminescence; percent of melanotan II response, DMSO zero; activation, % at 8.9 µM; AID 540308; 360,000 tested, 0.98% active; P32245;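 active = activation above a per-plate cutoff, the mean activation of sample wells on that plate plus 3 SD, cut at about 8% in these data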
NTR1 ag = agonists of human neurotensin receptor NTR1. P30989. NTR1-U2OS beta-arrestin-GFP spot imaging, agonist mode. activation, % at 20 µM. 330,000 tested, 0.17% active;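 active = activation at or above 40% of the spot to cytoplasm intensity ratio, with at least 20 cells analyzed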
Target sequence (P30989 whole entry, looked up): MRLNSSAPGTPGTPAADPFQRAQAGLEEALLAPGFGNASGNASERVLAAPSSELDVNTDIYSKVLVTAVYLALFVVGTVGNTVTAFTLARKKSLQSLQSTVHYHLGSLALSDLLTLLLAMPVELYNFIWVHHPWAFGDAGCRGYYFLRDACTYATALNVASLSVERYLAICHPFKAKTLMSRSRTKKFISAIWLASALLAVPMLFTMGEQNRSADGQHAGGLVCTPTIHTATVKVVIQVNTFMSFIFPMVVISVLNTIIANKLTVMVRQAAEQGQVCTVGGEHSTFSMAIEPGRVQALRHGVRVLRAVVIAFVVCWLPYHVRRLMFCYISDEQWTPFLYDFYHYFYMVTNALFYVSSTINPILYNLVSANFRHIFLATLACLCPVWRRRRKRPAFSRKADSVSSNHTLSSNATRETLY
Hits are given with their value; 0 = inactive; ? = inconclusive; - = no result shown.

SMILES	AI-2 QS modul	MC4R antag cAMP	MC4R barr agon	NTR1 ag
O=C(Cc1ccc(F)cc1)Nc1ccc(S(=O)(=O)N2CCCC2)cc1	0	0	0	0
CCOC(=O)Cc1ccc(Nc2nc(NCc3ccccc3)nc3ccsc23)cc1	-	0	8.5	-
N#Cc1nc(-c2cccs2)oc1NCc1ccccc1Cl	0	0	0	0
CCC(C)Sc1nc2c(cnn2-c2ccc(C)cc2)c(=O)[nH]1 (stereo not given)	0	0	0	0
c1ccc(CCn2cccc2)nc1	-	0	0	-
CCOC(=O)c1nc(C)nc(Sc2n[nH]c(-c3ccc(C(C)(C)C)cc3)n2)c1C	0	0	9.3	0
Oc1ccc(Cl)cc1Cc1cc(Cl)ccc1O	-112.3	0	0	0
CC(C)(C)c1ccc(C(=S)N2CCN(c3ccccc3)CC2)cc1	0	0	9.0	0
COc1ccc(OCCNc2cc(Cl)ccc2[N+](=O)[O-])cc1	0	0	10	0
COc1ccc2sc(-c3ccccc3OC)c(-c3ccc(OCCN(C)C)cc3)c2c1	-	0	0	0
Nc1ccc(C2(c3ccc(N)cc3)C(=O)Nc3ccccc32)cc1	0	0	0	0
COc1cccc(-c2cc(C(=O)Nc3cc(C)on3)no2)c1	0	0	8.5	0
C=C(C)COc1ccc(-c2[nH]ncc2-c2ccccc2OC)c(O)c1	0	0	9.2	0
Cc1c(C(=O)Nc2cccnc2Cl)oc2ccccc12	0	0	11	0
O=C(COc1ccccc1)N[C@@H]1c2ccccc2CC[C@H]1OCc1ccccc1	-	0	0	0
c1ccc(Nc2ccccc2Nc2ccccn2)nc1	0	0	0	0
COc1ccc2sc(-c3ccccc3OC)c(C#Cc3cncn3C)c2c1	-	0	8.6	0
CCCC(=O)NC(=S)Nc1cccc(C(C)=O)c1	-78	0	0	0
Clc1ccc(OCc2cc(-c3ccccc3)no2)c(Cl)c1	0	0	0	0
Cc1ccc(SC/C(O)=C(\C#N)c2nc3ccccc3n2C)cc1	0	0	8.3	0
COC(=O)CCc1c(COC(C)=O)[nH]c(C(=O)OCc2ccccc2)c1C	0	0	0	0
Cc1cc(OCC(=O)Nc2ccncc2)cc(C)c1Cl	0	0	0	0
Cn1cc(C(=O)C(=O)NCCc2ccccc2)c2ccccc21	0	0	0	0
O=C(CSc1ccccn1)Nc1cccc(NC(=O)CSc2ccccn2)n1	0	0	9.1	0
CCN(CC(=O)Nc1ccc2c(c1)OCCO2)C(=O)c1ccc(CS(C)(=O)=O)cc1	-	0	0	0
SMILES	AI-2 QS modul	MC4R antag cAMP	MC4R barr agon	NTR1 ag
COc1ccc(CNC(=O)c2cc3c(C)nc4ccccc4c3o2)c(OC)c1	0	0	8.6	0
CCc1nn(CC(=O)Nc2cc(C)ccc2C)c(=N)s1	0	0	0	0
CC(C)OCCCNC(=O)c1cc(-c2cccs2)nc2ccccc12	0	0	0	0
O=C(CSc1nnc(COc2ccc(Cl)cc2Cl)o1)Nc1ccccn1	0	0	8.9	0
O=C(/C=C/c1cccc(Cl)c1)c1ccc([N+](=O)[O-])o1	?	34	0	0
O=C(NNC(=O)c1cnccn1)c1ccc(Cl)c(Cl)c1	-288	0	0	0
CCCCCc1cc(=O)oc2c(C(CCN3CCCC3)c3cc(OC)c(OC)c(OC)c3)c(OC)cc(OC)c12 (stereo not given)	0	0	0	0
CC(=O)Nc1ccc(NC(=O)CSc2ccccn2)cc1	0	0	0	0
COc1ccc(O)c(C2=Nc3ccccc3N=C(c3ccccc3)C2)c1	0	0	0	0
Cc1ccc(OCC(=O)N/N=C/c2cn[nH]c2-c2ccc(Cl)c(Cl)c2)cc1	0	0	8.7	0
COc1cc(NC(=O)COc2c(C)cc(C)cc2[N+](=O)[O-])c(OC)cc1Cl	0	0	8.4	0
Cc1cc(N2CCCCC2)nc2ccccc12	0	0	0	0
COc1ccc(CN(C)CC(=O)Nc2ccccc2C(=O)NC2CC2)cc1OC	-	0	0	0
O=C(CSc1nc2cc(Cl)ccc2s1)NCc1ccc2c(c1)OCO2	0	0	9.5	0
CC1CCN(C(=O)c2cc(-c3ccco3)on2)CC1	0	0	0	0
O=C(COC(=O)c1cccc(Br)c1)NC(=O)NC1CCCC1	-	0	8.8	0
CCOc1ccc(S(=O)(=O)c2c[nH]c3ccccc3c2=O)cc1	-85	0	0	0
O=C(c1ccc(Cl)cc1)c1cnc(Nc2ccccc2Cl)s1	0	0	9.9	0
